Read-outs that look alike come from different tables or passages of the source.
What was measured:
hTopo I = biological target: T1, hTopo I (Homo sapiens, UniProt P11387); test: Relaxation assay for hTopo I; type: biochemical; details: for fold lower activity (loss in hTopo I inhibition) than 5a: relative to 5a; for fold lower activity (loss in hTopo I inhibition) than 5a / fold lower activity (loss in hTopo I inhibition) than 217: from relaxation assay IC50; for fold lower activity (loss in hTopo I inhibition) than 217: relative to 217
T1 sequence (P11387 1-765): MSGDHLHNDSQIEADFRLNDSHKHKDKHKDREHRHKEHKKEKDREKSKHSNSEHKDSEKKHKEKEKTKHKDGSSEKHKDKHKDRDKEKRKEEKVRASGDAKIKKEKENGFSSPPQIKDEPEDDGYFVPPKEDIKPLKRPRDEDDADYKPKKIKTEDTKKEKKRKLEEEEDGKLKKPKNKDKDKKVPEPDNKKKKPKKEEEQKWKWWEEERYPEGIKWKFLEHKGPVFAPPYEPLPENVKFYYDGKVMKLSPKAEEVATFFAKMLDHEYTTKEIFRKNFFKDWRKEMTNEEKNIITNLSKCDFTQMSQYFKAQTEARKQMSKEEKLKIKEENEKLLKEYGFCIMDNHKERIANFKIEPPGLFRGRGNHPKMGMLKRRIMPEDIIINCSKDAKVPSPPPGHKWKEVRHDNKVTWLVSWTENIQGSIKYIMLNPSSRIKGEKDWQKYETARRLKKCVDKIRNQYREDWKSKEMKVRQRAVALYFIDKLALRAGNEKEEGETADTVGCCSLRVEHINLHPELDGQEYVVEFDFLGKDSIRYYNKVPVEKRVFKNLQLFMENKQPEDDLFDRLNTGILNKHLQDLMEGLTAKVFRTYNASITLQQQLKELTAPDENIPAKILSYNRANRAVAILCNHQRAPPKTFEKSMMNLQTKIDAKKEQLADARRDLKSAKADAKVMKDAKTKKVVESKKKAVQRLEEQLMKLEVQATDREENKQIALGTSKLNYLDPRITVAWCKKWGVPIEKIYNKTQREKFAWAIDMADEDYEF
Method in brief: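 Supercoiled pBR322 (0.3 μg) was relaxed by 1 unit of commercial human Topo I. Buffer: 50 mM Tris-HCl pH 7.5, 100 mM NaCl, 10 mM MgCl2, 1 mM DTT, 50 μg/ml BSA, plus varied test compound concentrations. Incubation was 15 min at 37°C, stopped with 25 mM EDTA. Products ran on 1.2% agarose, 2 V/cm, 15 h, TAE, then were ethidium-stained and imaged. IC50 came from band quantification.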

[1] = system: colon cancer (HT-29) xenograft; details: HT-29 xenograft model, mice; cited from earlier work
calf thymus DNA (Ct-DNA) [2] = test: DNA binding assay; details: several ratios of DNA to FQ
[3] = system: 27-bp sequence d(CCTTACGTGCATAGTCATTCATGACCG) of dsDNA; test: DNA binding assay; details: compound 25 μM
calf thymus DNA (Ct-DNA) [4] = details: ref Previous studies; cited from earlier work

In the case of `NC[C@@H]1CCN(c2ccc3c(=O)c(C(=O)O)cn(Cc4ccc(-c5ccccc5)cc4)c3c2)C1` [086B/6a, (S)-1-([1,1′-biphenyl]-4-ylmethyl)-7-(3-(aminomethyl)pyrrolidin-1-yl)-4-oxo-1,4-dihydroquinoline-3-carboxylic acid], the “fold lower activity (loss in hTopo I inhibition) than 5a” value (hTopo I) is reported as about 4 fold and the “fold lower activity than its cognate C6-fluorine analog 7a” value (hTopo I; relative to 7a as printed) is reported as 4 fold.

For `O=C(O)c1cn(Cc2ccc(-c3ccccc3)cc2)c2cc(N3CC4CNCC4C3)c(F)cc2c1=O` (stereo not drawn) [089/5l, 1-([1,1′-biphenyl]-4-ylmethyl)-6-fluoro-7-(hexahydropyrrolo[3,4-c]pyrrol-2(1H)-yl)-4-oxo-1,4-dihydroquinoline-3-carboxylic acid], the “fold lower activity (loss in hTopo I inhibition) than 5a” value (hTopo I) was 2 fold.

With `O=C(O)c1cn(Cc2ccc(-c3ccccc3)cc2)c2cc(N3C[C@H]4CCNC[C@H]4C3)c(F)cc2c1=O` [091/5k, 1-([1,1′-biphenyl]-4-ylmethyl)-6-fluoro-7-((3aS,7aS)-hexahydro-1H-pyrrolo[3,4-c]pyridin-2(3H)-yl)-4-oxo-1,4-dihydroquinoline-3-carboxylic acid] the “fold lower activity (loss in hTopo I inhibition) than 5a” value (hTopo I) was 4 fold and the “fold more active than 5f” value (hTopo I; relative to C7 N-methyl AMP analog 5f) was about 3 fold.

In the case of `N[C@@H]1CCN(c2cc3c(cc2F)c(=O)c(C(=O)O)cn3Cc2ccc(-c3ccccc3)cc2)C1` [117/5g, (R)-1-([1,1′-biphenyl]-4-ylmethyl)-7-(3-aminopyrrolidin-1-yl)-6-fluoro-4-oxo-1,4-dihydroquinoline-3-carboxylic acid], the “fold lower activity (loss in hTopo I inhibition) than 5a” value (hTopo I) is reported as 4 fold.

With `CN[C@@H]1CCN(c2cc3c(cc2F)c(=O)c(C(=O)O)cn3Cc2ccc(-c3ccccc3)cc2)C1` [118/5h, (R)-1-([1,1′-biphenyl]-4-ylmethyl)-6-fluoro-7-(3-(methylamino)pyrrolidin-1-yl)-4-oxo-1,4-dihydroquinoline-3-carboxylic acid] the “fold lower activity (loss in hTopo I inhibition) than 5a” value (hTopo I) was 2 fold.

In the case of `COc1c(N2CC[C@@H](N)C2)c(F)cc2c(=O)c(C(=O)O)cn(Cc3ccc(-c4ccccc4)cc3)c12` [226/4d, (R)-1-([1,1′-biphenyl]-4-ylmethyl)-7-(3-aminopyrrolidin-1-yl)-6-fluoro-8-methoxy-4-oxo-1,4-dihydroquinoline-3-carboxylic acid], the “fold lower activity (loss in hTopo I inhibition) than 217” value (hTopo I) is reported as “more than 3 fold”.

For `CN[C@@H]1CCN(c2c(F)cc3c(=O)c(C(=O)O)cn(Cc4ccc(-c5ccccc5)cc4)c3c2OC)C1` [228/4e, (R)-1-([1,1′-biphenyl]-4-ylmethyl)-6-fluoro-8-methoxy-7-(3-(methylamino)pyrrolidin-1-yl)-4-oxo-1,4-dihydroquinoline-3-carboxylic acid], the “fold lower activity (loss in hTopo I inhibition) than 217” value (hTopo I) was “about 2 fold”.

For `CNC(=O)c1cn(Cc2ccc(-c3ccccc3)cc2)c2c(OC)c(N3CC[C@@H](CN)C3)c(F)cc2c1=O` [242/3a, (S)-1-([1,1′-biphenyl]-4-ylmethyl)-7-(3-(aminomethyl)pyrrolidin-1-yl)-6-fluoro-8-methoxy-N-methyl-4-oxo-1,4-dihydroquinoline-3-carboxamide], the “fold lower activity (loss in hTopo I inhibition) than 217” value (hTopo I) was 3- to 7 fold.

In the case of `COc1c(N2CC[C@@H](CN)C2)c(F)cc2c(=O)c(C(N)=O)cn(Cc3ccc(-c4ccccc4)cc3)c12` [251/3b, (S)-1-([1,1′-biphenyl]-4-ylmethyl)-7-(3-(aminomethyl)pyrrolidin-1-yl)-6-fluoro-8-methoxy-4-oxo-1,4-dihydroquinoline-3-carboxamide], the “fold lower activity (loss in hTopo I inhibition) than 217” value (hTopo I) is reported as 3- to 7 fold.

With `COc1c(N2CC[C@@H](CN)C2)c(F)cc2c(=O)c(C(=O)O)cn(Cc3ccc(-c4ccc(F)cc4)cc3)c12` [277/7c, (S)-7-(3-(aminomethyl)pyrrolidin-1-yl)-6-fluoro-1-((4′-fluoro-[1,1′-biphenyl]-4-yl)methyl)-8-methoxy-4-oxo-1,4-dihydroquinoline-3-carboxylic acid] the “fold lower activity (loss in hTopo I inhibition) than 217” value (hTopo I) was 2 fold.

For `COc1c(N2CC[C@@H](CN)C2)c(F)cc2c(=O)c(C(=O)O)cn(Cc3ccc(-n4cccn4)cc3)c12` [292B/7a, (S)-1-(4-(1H-pyrazol-1-yl)benzyl)-7-(3-(aminomethyl)pyrrolidin-1-yl)-6-fluoro-8-methoxy-4-oxo-1,4-dihydroquinoline-3-carboxylic acid], the “fold lower activity (loss in hTopo I inhibition) than 217” value (hTopo I) was at least 7 fold.

With `COc1c(N2CC[C@@H](CN)C2)c(F)cc2c(=O)c(C(=O)O)cn(Cc3cc(-c4ccccc4)no3)c12` [294B/7b, (S)-7-(3-(aminomethyl)pyrrolidin-1-yl)-6-fluoro-8-methoxy-4-oxo-1-((3-phenylisoxazol-5-yl)methyl)-1,4-dihydroquinoline-3-carboxylic acid] the “fold lower activity (loss in hTopo I inhibition) than 217” value (hTopo I) was at least 7 fold.

With `O=C(O)c1cn(Cc2ccc(-n3cccn3)cc2)c2cc(NC[C@@H]3CCNC3)c(F)cc2c1=O` [298B/9e, (R)-1-(4-(1H-pyrazol-1-yl)benzyl)-6-fluoro-4-oxo-7-((pyrrolidin-3-ylmethyl)amino)-1,4-dihydroquinoline-3-carboxylic acid] the IC50 (hTopo I) was over 200 µM.

With `O=C(O)c1cn(Cc2ccc(-n3cccn3)cc2)c2cc(N3C[C@H]4CCNC[C@H]4C3)c(F)cc2c1=O` [300B/9c, 1-(4-(1H-pyrazol-1-yl)benzyl)-6-fluoro-7-((3aS,7aS)-hexahydro-1H-pyrrolo[3,4-c]pyridin-2(3H)-yl)-4-oxo-1,4-dihydroquinoline-3-carboxylic acid] the “fold improvement of hTopo I inhibition compared to 9a” value (hTopo I; relative to 9a) was 2 fold.

For `COc1c(N2CC[C@@H](CN)C2)c(F)cc2c(=O)c(C(=O)O)cn(Cc3ccc(-c4ccccc4)cc3)c12` [Compound 217], the “inhibition of proliferation of colon cancer in vivo” value [1] is given as “inhibited the proliferation of colon cancer in vivo as well as fluorouracil”, the “fluorescence quenching upon addition of Ct-DNA” value (calf thymus DNA (Ct-DNA) [2]) is given as “Modest fluorescence quenching” and the “bathochromic shift upon addition of Ct-DNA” value (calf thymus DNA (Ct-DNA) [2]; fluoroquinolone 25 μM, Ct-DNA 0 or 400 μM) is given as “no bathochromic shift was observed”. The “bathochromic shift upon addition of 27-bp dsDNA” value [3] was “a bathochromic shift was not observed” and the “fluorescence quenching upon addition of 27-bp dsDNA” value ([3]; dsDNA 0–200 μM, n=3) was “quenched in a concentration-dependent manner”.

In the case of `COc1c(N2CC[C@@H](CN)C2)c(F)cc2c(=O)c(C(=O)O)cn(Cc3ccc4ccccc4c3)c12` [Compound 227], the “inhibition of proliferation of colon cancer in vivo” value [1] is listed as “exhibited activity but was not as effective as 217”.

In the case of `CCn1cc(C(=O)O)c(=O)c2cc(F)c(N3CCNCC3)cc21` [Norfloxacin], the “bathochromic shift upon addition of Ct-DNA” value (calf thymus DNA (Ct-DNA) [4]) is given as “an observed bathochromic shift” and the “fluorescence quenching upon addition of Ct-DNA” value (calf thymus DNA (Ct-DNA) [4]) is given as “significant quenching”.
